≈ marks a conversion by molar mass, not a printed value.
How the values were obtained:
[1] = system: Jurkat; assay: Concentration required to reduce growth of human jurkat leukemia cells to 50% of control cultures, determined using a 72 hr continuous exposure; format: functional, cell-based
Outline: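 Human Jurkat leukemia cells given continuous drug exposure for 72 h, then counted on a hemocytometer. IC50 is the concentration that cuts cell growth to 50% of untreated controls. Values are means of at least two independent determinations, with variation typically ±15%.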

[2] = In vitro therapeutic index value is the ratio between IC50 values of [J] and [P]; format: cell-based; details: human, Jurkat cells; read-out: TI
[3] = system: Plasmodium falciparum; assay: Inhibitory concentration IC50 against Plasmodium falciparum K1 by [3H]hypoxanthine uptake over 24 hr; format: functional, organism-based
Outline: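 K1 strain of P. falciparum (chloroquine- and pyrimethamine-resistant) in infected erythrocyte suspensions at 0.5% initial parasitemia, exposed to drug for 24 h at 37 °C. Read-out is [3H]hypoxanthine incorporation into parasites. IC50 is the concentration giving 50% inhibition relative to untreated controls.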

[4] = system: Plasmodium falciparum; assay: Inhibitory concentration against Plasmodium falciparum W2 infected erythrocytes; format: functional, organism-based
[5] = system: Plasmodium falciparum; assay: Inhibitory concentration against Plasmodium falciparum D6 infected erythrocytes; format: functional, organism-based
[6] = biological target: DNA topoisomerase II (Homo sapiens) (UniProt P11388+Q02880); assay: Minimum inhibitory concentration required to completely inhibit topoisomerase II activity from jurkat human leukemia cells was determined using P4 DNA unknotting assay
Outline: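 Enzyme is a partially purified topoisomerase II extract from midlog Jurkat cells, made by sonication in Tris pH 8/KCl/MgCl2/EGTA buffer with protease inhibitors, then PEG/KCl precipitation. Extract is diluted to a set P4 DNA unknotting activity. Proteinase K method scores unknotting and linearization of phage P4 DNA on 0.7% agarose gels stained with ethidium bromide. MIC is the concentration giving complete inhibition.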

[7] = biological target: T1, DNA topoisomerase 2 (Plasmodium falciparum K1) (UniProt P41001); assay: Minimum inhibitory concentration required to completely inhibit topoisomerase II activity from Plasmodium falciparum was determined using P4 DNA […] assay
T1 sequence (whole entry): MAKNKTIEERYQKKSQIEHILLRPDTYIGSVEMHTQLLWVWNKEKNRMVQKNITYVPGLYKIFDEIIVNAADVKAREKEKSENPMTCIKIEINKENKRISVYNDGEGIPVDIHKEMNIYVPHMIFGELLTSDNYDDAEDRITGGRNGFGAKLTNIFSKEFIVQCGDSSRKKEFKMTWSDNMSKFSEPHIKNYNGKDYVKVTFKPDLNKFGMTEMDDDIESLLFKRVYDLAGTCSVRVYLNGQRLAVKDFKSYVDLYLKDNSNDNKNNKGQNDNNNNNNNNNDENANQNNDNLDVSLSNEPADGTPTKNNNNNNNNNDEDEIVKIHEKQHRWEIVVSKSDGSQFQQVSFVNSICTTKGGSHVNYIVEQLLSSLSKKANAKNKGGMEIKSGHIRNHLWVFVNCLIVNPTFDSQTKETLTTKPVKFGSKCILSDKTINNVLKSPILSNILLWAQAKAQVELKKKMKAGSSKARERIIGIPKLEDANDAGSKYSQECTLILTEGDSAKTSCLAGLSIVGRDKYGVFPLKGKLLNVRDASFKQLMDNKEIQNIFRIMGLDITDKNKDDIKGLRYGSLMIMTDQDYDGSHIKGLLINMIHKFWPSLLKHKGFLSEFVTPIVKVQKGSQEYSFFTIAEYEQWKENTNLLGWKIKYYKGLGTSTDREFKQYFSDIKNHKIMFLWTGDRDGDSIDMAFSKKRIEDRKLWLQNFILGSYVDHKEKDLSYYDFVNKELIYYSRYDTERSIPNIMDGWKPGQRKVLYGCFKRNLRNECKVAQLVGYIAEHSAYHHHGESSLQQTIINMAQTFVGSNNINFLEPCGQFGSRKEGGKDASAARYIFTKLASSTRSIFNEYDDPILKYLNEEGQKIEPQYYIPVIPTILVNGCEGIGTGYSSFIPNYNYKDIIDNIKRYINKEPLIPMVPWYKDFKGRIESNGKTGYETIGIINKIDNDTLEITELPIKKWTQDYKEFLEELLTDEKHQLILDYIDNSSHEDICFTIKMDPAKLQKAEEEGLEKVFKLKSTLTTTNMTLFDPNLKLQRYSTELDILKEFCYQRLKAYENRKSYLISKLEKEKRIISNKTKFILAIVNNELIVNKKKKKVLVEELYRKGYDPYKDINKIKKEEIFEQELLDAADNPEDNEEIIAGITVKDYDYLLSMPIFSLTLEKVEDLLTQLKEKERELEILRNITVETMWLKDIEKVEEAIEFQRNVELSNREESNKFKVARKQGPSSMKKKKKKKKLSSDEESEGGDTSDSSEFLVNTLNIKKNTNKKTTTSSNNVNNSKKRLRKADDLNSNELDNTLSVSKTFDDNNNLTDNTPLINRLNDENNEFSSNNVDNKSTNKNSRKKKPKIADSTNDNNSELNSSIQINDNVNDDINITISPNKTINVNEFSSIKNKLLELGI

[8] = system: Plasmodium falciparum; assay: Inhibitory concentration against Plasmodium falciparum K1 infected erythrocytes; format: functional, organism-based
Outline: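 Chloroquine- and pyrimethamine-resistant K1 strain in infected erythrocyte suspensions (0.5% initial parasitemia), exposed to drug for 24 h at 37 °C. Read-out: [3H]hypoxanthine incorporation into parasites. IC50 in μM is the concentration that reduces incorporation to 50% of untreated controls.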

| IC50 [1] [nM] | IC50 [3] [nM] | MIC [6] [µM] | MIC [7] [µM] | Compound | selectivity ratio [2] | IC50 [4] [nM] | IC50 [5] [nM] | IC50 [8] [nM] |
| --- | --- | --- | --- | --- | --- | --- | --- | --- |
| 16000 | 600 | – | – | CCCCCNCc1ccc(Nc2c3ccc(N)cc3nc3cc(N)ccc23)cc1 | 27 | – | – | – |
| 15000 | 300 | – | – | Nc1ccc2c(Nc3ccccc3)c3ccc(N)cc3nc2c1 | 50 | – | – | – |
| > 20000 | 40 | – | – | CNC(=O)c1ccc(Nc2c3ccc(N)cc3nc3cc(N)ccc23)cc1 | > 500 | – | – | – |
| 2000 | 3000 | – | – | CS(=O)(=O)Nc1ccc(Nc2c3ccccc3nc3cc(N)ccc23)cc1 | 0.7 | – | – | – |
| 5000 | 160 | – | – | CN(C)S(=O)(=O)c1ccc(Nc2c3ccc(N)cc3nc3cc(N)ccc23)cc1 | 31 | – | – | – |
| 14000 | 1400 | – | – | Nc1ccc2c(Nc3ccc(S(=O)(=O)N4CCCCC4)cc3)c3ccc(N)cc3nc2c1 | 10 | – | – | – |
| 8500 | 500 | – | – | COc1cc(Nc2c3ccc(N)cc3nc3cc(N)ccc23)ccc1NS(C)(=O)=O | 17 | – | – | – |
| 11500 | 160 | – | – | CNc1ccc(Nc2c3ccc(N)cc3nc3cc(N)ccc23)cc1 | 72 | – | – | – |
| 15000 | 25 | 20 (≈ 6.31 µg/mL) | 10 (≈ 3.15 µg/mL) | Nc1ccc(Nc2c3ccc(N)cc3nc3cc(N)ccc23)cc1 | 600 | 37 | 33 | 25 |
| 3100 | > 10000 | > 100 | > 100 | COc1ccc2c(Nc3ccc(S(N)(=O)=O)cc3)c3ccc(OC)cc3nc2c1 | < 3.2 | – | – | – |
| 2500 | 250 | – | – | CN(C)Cc1ccc(Nc2c3ccccc3nc3cc(N)ccc23)cc1 | 10 | – | – | – |
| > 20000 | 600 | – | – | CN(C)C(=O)c1ccc(Nc2c3ccc(N)cc3nc3cc(N)ccc23)cc1 | > 33 | – | – | – |
| 500 | 320 | – | – | CNc1ccc(Nc2c3ccccc3nc3cc(N)ccc23)cc1 | 1.6 | – | – | – |
| 800 | 100 | – | – | COc1cc(NS(C)(=O)=O)ccc1Nc1c2ccc(N)cc2nc2cc(N)ccc12 | 8 | – | – | – |
| > 20000 | > 10000 | > 100 | 100 (≈ 41.8 µg/mL) | NS(=O)(=O)c1ccc(Nc2c3ccc(Cl)cc3nc3cc(Cl)ccc23)cc1 | – | – | – | – |
| 2000 | 14 | 20 (≈ 7.87 µg/mL) | 25 (≈ 9.84 µg/mL) | CNS(=O)(=O)c1ccc(Nc2c3ccc(N)cc3nc3cc(N)ccc23)cc1 | 143 | – | – | – |
| 750 | 100 | – | – | Nc1ccc(Nc2c3ccccc3nc3cc(N)ccc23)cc1 | 7.5 | – | – | – |
| > 20000 | 70 | 20 (≈ 6.87 µg/mL) | 6 (≈ 2.06 µg/mL) | NC(=O)c1ccc(Nc2c3ccc(N)cc3nc3cc(N)ccc23)cc1 | > 285 | – | – | – |
| > 20000 | 200 | – | – | Nc1ccc2c(Nc3ccc(CN4CCCCC4)cc3)c3ccc(N)cc3nc2c1 | > 100 | – | – | – |
| < 1000 | 290 | – | – | CN(C)c1ccc(Nc2c3ccccc3nc3cc(N)ccc23)cc1 | < 3.5 | – | – | – |
| 750 | 1500 | – | – | Nc1ccc(Nc2c3ccccc3nc3ccccc23)cc1 | 0.5 | – | – | – |
| 3000 | 150 | – | – | Cc1ccc(Nc2c3ccc(N)cc3nc3cc(N)ccc23)cc1 | 20 | – | – | – |

More lines, now with the values behind:

| Compound | IC50 [1] [nM] | IC50 [3] [nM] | MIC [6] [µM] | MIC [7] [µM] | selectivity ratio [2] | IC50 [4] [nM] | IC50 [5] [nM] | IC50 [8] [nM] |
| --- | --- | --- | --- | --- | --- | --- | --- | --- |
| CNc1ccc(Nc2c3ccccc3nc3ccccc23)cc1 | 1500 | 400 | – | – | 3.8 | – | – | – |
| C[C@@H]1CC[C@H]2[C@@H](C)C(=O)O[C@@H]3O[C@@]4(C)CC[C@@H]1[C@]32OO4 [ARTEMISININ] | – | – | – | – | – | 12 | 13 | – |
| [N-]=[N+]=Nc1ccc2c(Nc3ccc(S(N)(=O)=O)cc3)c3ccc(N=[N+]=[N-])cc3nc2c1 | 2500 | 30 | – | – | 83 | – | – | – |
| Nc1ccc2c(=Nc3ccc(S(N)(=O)=O)cc3)c3ccc(N)cc3[nH]c2c1 | 20000 | 20 | 20 (≈ 7.59 µg/mL) | 6 (≈ 2.28 µg/mL) | 1000 | – | – | – |
| COc1cc(N=c2c3ccccc3[nH]c3cc(N)ccc23)ccc1NS(C)(=O)=O | < 1000 | 2700 | – | – | < 0.4 | – | – | – |
| CN(C)c1ccc(Nc2c3ccc(N)cc3nc3cc(N)ccc23)cc1 | 6000 | 34 | 20 (≈ 6.87 µg/mL) | 12.5 (≈ 4.29 µg/mL) | 176 | 118 | 63 | 34 |
| CS(=O)(=O)Nc1ccc(Nc2c3ccc(N)cc3nc3cc(N)ccc23)cc1 | 1000 | 30 | 10 (≈ 3.93 µg/mL) | 6 (≈ 2.36 µg/mL) | 33 | – | – | – |
| Nc1ccc2c(Nc3ccc(O)cc3)c3ccc(N)cc3nc2c1 | 10000 | 50 | 20 (≈ 6.33 µg/mL) | 6 (≈ 1.9 µg/mL) | 200 | – | – | – |
| COc1cc(NS(C)(=O)=O)ccc1Nc1c2ccc(N(C)C)cc2nc2cc(N(C)C)ccc12 | < 1000 | 400 | – | – | < 2.5 | – | – | – |
| COc1cc(NS(C)(=O)=O)ccc1Nc1c2ccccc2nc2ccccc12 [AMSACRINE] | < 1000 | 600 | – | – | < 1.5 | – | – | – |
| [N-]=[N+]=Nc1ccc2c(Nc3ccc(C(N)=O)cc3)c3ccc(N=[N+]=[N-])cc3nc2c1 | 1500 | 60 | > 100 | 50 (≈ 19.8 µg/mL) | 25 | – | – | – |
| CS(=O)(=O)Nc1ccc(Nc2c3ccccc3nc3ccccc23)cc1 | < 1000 | 3000 | – | – | < 0.3 | – | – | – |
| COc1ccc(Nc2c3ccc(N)cc3nc3cc(N)ccc23)cc1 | 4000 | 150 | 20 (≈ 6.61 µg/mL) | 6 (≈ 1.98 µg/mL) | 27 | – | – | – |
| CN(C)c1ccc2c(Nc3ccccc3)c3ccc(N(C)C)cc3nc2c1 | 1400 | 2400 | – | – | 0.6 | – | – | – |
| CN(C)Cc1ccc(Nc2c3ccccc3nc3ccccc23)cc1 | 7500 | 150 | – | – | 50 | – | – | – |
| COc1cc(Nc2c3ccccc3nc3ccccc23)ccc1NS(C)(=O)=O [o-Amsacrine] | 10000 | 26000 | – | – | 0.4 | – | – | – |
| CN(C)c1ccc(Nc2c3ccccc3nc3ccccc23)cc1 | < 1000 | 470 | – | – | < 2 | – | – | – |
| COc1cc(NS(C)(=O)=O)ccc1Nc1c2ccccc2nc2cc(N)ccc12 | < 1000 | 200 | – | – | < 5 | – | – | – |
| CN(C)Cc1ccc(Nc2c3ccc(Cl)cc3nc3cc(Cl)ccc23)cc1 | 5000 | 250 | – | – | 20 | – | – | – |
